An excerpt weighted towards active compounds, which were near 1.5% of everything screened.
CCR6 antagonist = antagonists of human CCR6 receptor. P51684. CHO-K1 CCR6 PathHunter beta-arrestin, luminescence, CCL20-stimulated. inhibition, % at 20 µM. hit rate 0.49% among 340,000;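 active = compounds whose inhibition of the agonist-driven luminescence signal at 20 µM reaches about 50%, limit read from the data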;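 also: cells stimulated with CCL20 at 14 nM final; plate controls were DMSO with CCL20 for no effect and DMSO without agonist for full effect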
APJ agonist = agonists of human APJ apelin receptor | P35414 | CHO-K1 APJ PathHunter beta-arrestin, luminescence; 0% DMSO wells, 100% apelin | activation, % at 20 µM | hit rate 0.11% among 330,000;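 active = activation more than six SD over the plate average, tested at 20 µM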;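 also: 0% = DMSO alone and 100% = apelin-13 at 10 nM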
Target sequence (P35414 whole entry, looked up): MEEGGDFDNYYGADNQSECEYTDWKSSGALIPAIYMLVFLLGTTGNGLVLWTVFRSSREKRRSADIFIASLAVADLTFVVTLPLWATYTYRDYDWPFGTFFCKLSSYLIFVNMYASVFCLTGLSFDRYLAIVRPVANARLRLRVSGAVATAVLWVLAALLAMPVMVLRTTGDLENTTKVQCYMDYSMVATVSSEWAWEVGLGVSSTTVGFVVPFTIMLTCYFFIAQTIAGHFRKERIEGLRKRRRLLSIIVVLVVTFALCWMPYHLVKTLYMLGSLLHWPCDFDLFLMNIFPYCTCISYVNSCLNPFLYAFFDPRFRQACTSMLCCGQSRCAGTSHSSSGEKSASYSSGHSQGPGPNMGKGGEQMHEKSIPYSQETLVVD
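Test system: CHO-K1 APJ beta-arrestin complementation cell line. Amount: cell density 1000 per well. Controls: DMSO negative, 10 nM Apelin-13 positive. Signal: luminescent beta-gal fragment complementation, chemiluminescent substrate. Read-out basis: agonist-driven arrestin binding to APJ. Timing: compound stimulation 90 min at 25 °C, detection 60 min.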
EBI2 block = EBI2 (human) antagonism; P32249; EBI2 beta-arrestin recruitment, luminescence, 7a,25-OHC stimulated; inhibition, % at 5 µM; hit rate 0.81% among 360,000; in the data active = inhibition above about 38%;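 also: enzyme fragment complementation signal reports receptor beta-arrestin coupling in cells; 0% = agonist plus DMSO wells and 100% = wells without agonist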
APJ antag = blocks the human apelin receptor APJ; hit rate 0.32% among 330,000; P35414; CHO-K1 APJ beta-arrestin complementation, luminescence; inhibition, % at 20 µM; AID 2521;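 active = inhibition above about 40% at 20 µM, limit read from the data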;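 also: cells challenged with 10 nM apelin-13 agonist together with compound; plate controls were apelin-13 plus DMSO wells for no effect and DMSO wells lacking apelin-13 for full effect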
CXCR6 block = blocks human CXCR6 beta-arrestin recruitment | hit rate 0.36% among 360,000 | inhibition, % at 20 µM | AID 602244 | CHO-K1 PathHunter CXCR6 beta-arrestin, luminescence; in the data active = inhibition above about 34%, passing the limit was not always enough;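 also: antagonist mode with CXCL16 agonist at 10 nM final; 0% = 10 nM CXCL16 with DMSO and 100% = unstimulated wells without agonist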
Target sequence (O00574 whole entry, looked up): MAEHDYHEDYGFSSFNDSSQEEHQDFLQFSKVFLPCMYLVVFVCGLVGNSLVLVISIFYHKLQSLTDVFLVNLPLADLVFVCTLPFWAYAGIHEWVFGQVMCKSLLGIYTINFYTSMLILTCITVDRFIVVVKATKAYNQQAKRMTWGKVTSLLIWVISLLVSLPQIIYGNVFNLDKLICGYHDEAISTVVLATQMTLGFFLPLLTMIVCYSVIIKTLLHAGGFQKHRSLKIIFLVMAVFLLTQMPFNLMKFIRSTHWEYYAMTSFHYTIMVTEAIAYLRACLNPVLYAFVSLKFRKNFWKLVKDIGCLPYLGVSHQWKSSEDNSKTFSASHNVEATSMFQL
CXCR6 antag conf = confirmation of human CXCR6 receptor antagonists. hit rate 65% among 700. CHO-K1 CXCR6 PathHunter beta-arrestin, luminescence. inhibition, % at 20 µM. AID 602409. shares compounds with CXCR6 block;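 active = mean inhibition over four retests above 40%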;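 also: receptor stimulated with 10 nM CXCL16 agonist; beta-galactosidase fragment complementation upon beta-arrestin recruitment to receptor; plate controls were CXCL16 plus DMSO for no effect and DMSO without CXCL16 for full effect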
An asterisk follows results filed as active; . = not tested or not shown.

SMILES	CCR6 antagonist	APJ agonist	EBI2 block	APJ antag	CXCR6 block	CXCR6 antag conf
O=c1[nH]c(CN2CCN(C/C=C/c3ccccc3)CC2)nc2ccccc12	13.2	2.8	21.0	9.8	-1.3	.
CCCCN(C(=O)C(C)Oc1ccc(Cl)cc1)c1c(N)n(CCCC)c(=O)[nH]c1=O (stereo unspecified)	9.9	-5.0	-13.8	-0.7	-9.7	.
CN1C(=O)/C(=N/OC(=O)c2ccccc2)c2ccccc21	43.7	-4.0	-8.9	31.1	40.0*	34.8
CCOC(=O)C1CCCN(CCC(=O)Nc2cc(OC)ccc2OC)C1 (stereo unspecified)	2.1	0.7	-8.6	-6.0	3.7	.
O=C(COC(=O)CCCN=C1NS(=O)(=O)c2ccccc21)NNC(=O)c1ccccc1	2.2	6.9	-3.1	-58.8	-11.0	.
Nc1cc(=O)[nH]c(SCC(=O)Nc2ccc(Cl)c(Cl)c2)n1	2.8	-4.1	0.9	-2.5	43.1*	5.2
CC(Oc1ccc(F)cc1)C(=O)Nc1nc(-c2ccccn2)cs1 (stereo unspecified)	71.4*	-7.4	-8.2	-1.7	66.6*	86.9*
COc1ccc(CCNC(=O)COC(=O)Cc2ccc(OC)cc2)cc1	10.9	-4.4	15.5	-20.3	63.0*	1.4
COc1cc(N/N=C(\C)c2ccc(N)cc2)nc(-c2ccccc2)n1	-18.3	-3.5	30.1	-2.5	3.6	.
Cc1ccc(OCc2nc3c4c(ncn3n2)-c2ccccc2CC42CCCC2)cc1	14.2	-3.1	25.4	18.2	5.6	.
CCOC(=O)CSc1cccc2cccnc12	69.2*	-6.8	5.3	37.1	53.0*	65.4*
CCNC(=O)c1nc[nH]c1C(=O)NCC	24.9	-4.8	4.7	-10.8	59.0*	-0.8
O=C(Nc1cccnc1)/C(N=Nc1ccc(Cl)c(C(F)(F)F)c1)=C(\O)c1ccccc1	-2.9	-2.4	8.0	-12.5	1.5	.
CCCN(CC(=O)Nc1ccc(F)c(F)c1F)C(=O)Cc1ccc(S(=O)(=O)N2CCOCC2)s1	2.2	-0.8	-9.0	-52.2	4.8	.
COc1cc(C(=O)NC(=S)N(C)Cc2ccccc2)cc(OC)c1OC	8.6	-5.5	1.7	4.8	5.1	.
CNC[C@@H](CC1CCCCC1)NC[C@H](CC(C)C)NCCc1cccc(C(F)(F)F)c1	40.6	-8.4	-11.5	15.5	42.2*	37.2
CCOC(=O)COc1ccc(/C=C2\NC(=S)N(CC)C2=O)cc1	0.7	-0.6	-20.6	-13.1	-10.4	.
C=CCn1cnnc1SCC(=O)Nc1cccnc1Cl	.	5.3	.	-17.9	.	.
CC(C)(C)OC(=O)N(CCc1ccccc1)Cc1ccccc1OCc1cccc(NC(=O)/C=C/c2ccccc2)c1	13.3	.	19.9	.	-2.1	.
COCC1CCCCN1C(=O)c1ccc2oc(CCc3ccccc3)nc2c1 (stereo unspecified)	3.0	-3.7	0.3	2.4	36.7*	22.3
Cc1occc1C(=O)NNC(=S)NC(=O)COc1ccc(Cl)cc1Cl	47.5	-4.2	3.0	29.0	41.5*	36.6
N#CC(C#N)=C1C=CC=CN1/C(=C\c1ccco1)C(=O)c1ccc(-c2ccccc2)cc1	82.8*	.	29.0	.	44.0*	50.6*
Cc1ccc(/C=C/C(=O)c2c(C)nc3ccccn23)cc1	-26.8	0.6	21.4	8.9	1.4	.
CN(CC(=O)Nc1ccc(F)cc1)C(=O)COC(=O)CN1C(=O)NC2(CCCC2)C1=O	2.6	1.1	-13.0	7.6	46.4*	16.5
CCOC(=O)c1ccc(NC(=O)c2ccc(C)c(S(=O)(=O)N3CCOCC3)c2)cc1	-18.7	11.3	-20.1	-18.2	-14.7	.
SMILES	CCR6 antagonist	APJ agonist	EBI2 block	APJ antag	CXCR6 block	CXCR6 antag conf
COCCNC(=O)C1(C)CCCN(C(=O)c2cc(C)on2)C1 (stereo unspecified)	.	.	-8.4	.	-13.1	.
Cc1cc(C)c(N=C2C(=O)Nc3ccccc32)c(C)c1	15.4	-4.4	-8.7	27.1	16.5	.
COC(=O)C1CCN(C(=O)COC(=O)c2ccc(=O)n(Cc3ccccc3)n2)CC1	13.3	2.9	1.3	-46.3	-12.0	.
O=Cc1s/c(=N\S(=O)(=O)c2ccccc2)n(CCCCl)c1Cl	105.0*	.	21.9	.	97.7*	104.4*
O=C1c2cccc([N+](=O)[O-])c2C(=O)N1C1CCCCC1	-25.9	-2.7	5.7	-11.3	-6.6	.
COc1ccc(C(=O)Nc2cccc(OC)c2)cc1	7.5	2.5	10.7	-11.0	-0.7	.
CCc1nnc(SCC(=O)NCCC2=CCCCC2)nc1CC	8.4	3.2	4.7	15.1	1.0	.
COc1ccc(Nc2ncccc2C(=O)O)cc1	-34.6	0.5	-3.1	-1.4	69.5*	17.4
O=C(c1ccc2c(=O)n3c(nc2c1)CCCCC3)N1CCN(c2cccc(Cl)c2)CC1	5.7	-0.2	12.3	-2.3	1.3	.
OC(CSc1ccccc1)CN1CCN(c2ccc(Cl)cc2)CC1 (stereo unspecified)	2.0	.	2.2	.	-13.9	.
O=[N+]([O-])c1cc2no[n+]([O-])c2cc1N1CCCCC1	106.2*	.	-29.8	.	99.6*	93.3*
CC(C)(C)C(O)C(Cc1ccccc1Cl)n1cncn1 (stereo unspecified)	6.5	-4.6	6.3	21.4	-4.6	.
O=C(/C=C/c1cccc([N+](=O)[O-])c1)c1ccc([N+](=O)[O-])o1	104.8*	.	8.8	.	95.1*	97.8*
CCN(CC)CCCn1c2c(c(SCC(=O)Nc3ccc(F)c(F)c3)nc1=O)CCC2	5.8	-6.2	7.5	6.4	3.3	.
NNC(=O)c1ccc(N2CCc3ccccc32)c([N+](=O)[O-])c1	15.2	-1.1	-6.4	-15.2	-0.1	.
Cc1ccccc1OCC(=O)Nc1ccc(N2CCN(C)CC2)c(Cl)c1	-5.3	-0.8	0.9	-4.0	4.3	.
O=C(Nc1ccccc1Oc1ccccc1)[C@@H]1O[C@H](CO)[C@H](O)[C@H](O)[C@H]1O	.	.	14.5	.	57.2*	70.9*
O=[N+]([O-])c1ccc(NN=Cc2cccc(O)c2)nc1	34.4	.	10.5	.	3.9	.
CC(C)(C)NC(=O)NC(=O)COC(=O)c1c(F)cccc1Cl	8.8	-0.6	14.2	4.4	40.3*	5.8
Cn1c(CSc2nc3ccccc3s2)nnc1SCC(=O)NCc1cccnc1	1.6	-5.9	-0.5	8.7	-8.8	.
COc1ccccc1C(=O)N1CCCN(C(=O)c2ccccc2OC)CC1	8.6	0.9	-7.3	6.5	-1.1	.
O=C1C=CC(=O)N1c1ccc2c(c1)C(NC(=O)C(F)(F)F)c1ccccc1-2 (stereo unspecified)	108.4*	.	15.9	.	78.9*	32.5
Cc1ccc(C(CC(=O)O)NC(=O)CN2C(=O)c3ccccc3C2=O)cc1 (stereo unspecified)	-7.5	-1.8	0.7	6.4	6.5	.
Cc1cccc(N2CC(C(=O)NCCC3=CCCCC3)CC2=O)c1C (stereo unspecified)	13.6	-2.4	-8.0	-9.5	2.2	.
Cc1cc(C)c(OCC(=O)Nc2nc(-c3ccccn3)cs2)c(C)c1	.	-3.5	-11.7	-9.1	51.6*	39.0

Screening results as filed in PubChem.
